Measles CPE = compounds protecting cells from measles virus cytopathic effect, primary screen, measles RdRp inhibitor project, single point, MLSMR library, absorbance; Measles virus-infected cells, CPE protection; AID 841, 2007; actives 1.5% (n = 140,000); protection (pct of control), % at 4 µM; in the data active = protection mostly above about 24%, no sharp cut-off; inactive = mostly below about 26%
Yeast lifespan up = compounds extending yeast replicative lifespan, primary screen, S. cerevisiae, OD615; S. cerevisiae growth with nicotinamide; deaD strain in restrictive glucose medium; inhibition of the nicotinamide effect, % at 10 µM; actives 0.68% (n = 130,000);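 active = inhibition above a set limit, placed 3 SD over the median of all compounds, cut at about 26% in these data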;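 note: 0% = nicotinamide-treated wells and 100% = cells grown without nicotinamide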
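Assay system: DeaD-strain S. cerevisiae. Medium: CSMM-D glucose medium, restrictive. Reagent: nicotinamide, 1.5 mM, co-present with compound. Compound: 10 µM single point, 0.25% DMSO. Schedule: culture preincubation 4 h, compound exposure 48 h, both 30 °C. Detection: absorbance at 615 nm.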
Yeast growth inh = growth inhibitors of yeast BB579 in restrictive medium, primary screen, yeast lifespan-shortening project, S. cerevisiae. actives 0.51% (n = 140,000). inhibition, % at 10 µM. OD615, 48 h;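 active = inhibition above a set limit, 3 SD over the mean compound inhibition, cut at about 44% in these data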
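System: Saccharomyces cerevisiae DeaD strain BB579, replicative lifespan model yeast | Buffer or medium: Restrictive glucose-based CSMM-D medium | Times: 4 h preincubation and 48 h exposure at 30 °C | Detection: OD615 turbidity measurement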
Phagocytosis inh = inhibitors of macrophage phagocytosis, primary screen, imaging, J774A.1 cells, IgG beads; J774A.1 macrophage IgG-bead phagocytosis; actives 0.07% (n = 110,000); inhibition, % at 5 µM;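 active = inhibition above the mean of the plate negative controls plus 5 SD, cut at about 13% in these data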;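 note: phagocytic index as fraction of beads internalized from green versus red external bead signal; plate controls were DMSO negative control for no effect and cytochalasin-D positive control for full effect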
RAM network inh = inhibitors of the yeast RAM network, primary screen, dse1pr::URA3 reporter, 5-FOA selection; S. cerevisiae dse1pr::URA3 reporter, 5-FOA growth OD615, 2 d; analog-sensitive cbk1-as2 kinase mutant strain; inhibition, % at 50 µM; actives 1.8% (n = 190,000);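 active = inhibition above a set limit, 3 SD over mean compound inhibition, cut at about 8.4% in these data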;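 note: 0% = DMSO-only wells with no growth and 100% = 10 µM 1-NA-PP1 full growth; inhibition rescues growth on 5-FOA so higher OD means more RAM inhibition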
An asterisk follows results filed as active; . = not tested or not shown. Shown are actives, neighbours in structure and some others; about 3.6% of the full set was active somewhere.

SMILES | Measles CPE | Yeast lifespan up | Yeast growth inh | Phagocytosis inh | RAM network inh
CN(C)S(=O)(=O)Oc1cccc(C(=O)Nc2cccc(Cl)c2)c1 | 13.6 | -15.2 | -29.2 | . | 2.1
CCCCCCCCCCCCCCCC[n+]1ccc(C(N)=O)cc1 | 13.2 | -13.2 | 100.0* | -0.6 | -0.9
CC1CC(C)CN(C(=O)Cn2c(=O)n(CCCCC(=O)NCc3ccco3)c(=O)c3ccccc32)C1 (stereo not given) | 30.8 | -2.0 | -33.3 | -1.4 | 10.8*
CSc1nnc(Cn2c(=O)sc3ccccc32)n1CCc1ccccc1 | 5.2 | 0.5 | -27.5 | -0.1 | 8.9*
CCc1n[nH]c(=S)n1/N=C/c1cc(OC)cc([N+](=O)[O-])c1O | . | . | . | . | 2.6
CS(=O)(=O)N1CCc2cc(C(=O)N3CCCC3)ccc21 | . | . | . | . | 3.0
COc1ccc2c(C)cc(SCC(=O)N(C)C3CCS(=O)(=O)C3)nc2c1 (stereo not given) | . | . | . | . | 1.5
S=C(Nc1ccccc1)Nc1cc(Cl)ccc1Oc1ccccc1 | 32.9* | -6.4 | -14.0 | -1.3 | 2.5
COc1ccc(NC(=O)C(c2ccccc2)N(C)C(=O)c2ccc(=O)[nH]c2)cc1 (stereo not given) | 31.0* | 12.3 | -35.8 | . | 1.7
CCc1nnc(NC(=O)CSc2nnc(COc3ccc(C)cc3)n2-c2ccccc2)s1 | 12.1 | -6.5 | -41.5 | . | 8.7*
CCCN(CCC)CC(O)CN(c1ccccc1)S(=O)(=O)c1ccc(C)cc1 (stereo not given) | 9.9 | 7.8 | -58.6 | -0.7 | 0.3
O=C(O)[C@@H]1CCCC[C@@H]1C(=O)N1CCc2ccccc2C1CN1C(=O)c2ccccc2C1=O (stereo not given in full) | 63.7* | -3.9 | -47.6 | 1.5 | 1.0
CCN(C(=O)COC(=O)c1ccc2[nH]c3c(c2c1)CCCC3)C1CCS(=O)(=O)C1 (stereo not given) | . | . | . | . | 1.0
Cc1noc(NS(=O)(=O)c2ccc(N/C=C\C(=O)c3ccc(F)cc3)cc2)c1C | . | . | . | . | 8.6*
Cc1ccc(C(C2=C(O)CC(C)(C)CC2=O)C2C(=O)CC(C)(C)CC2=O)o1 (stereo not given) | 6.3 | 43.6* | -12.2 | -2.6 | -1.2
Cn1c(C(C#N)/C(=N\S(=O)(=O)c2cccs2)c2ccccc2)nc2ccccc21 (stereo not given) | 19.3 | -0.4 | -75.7 | 0.8 | 9.6*
CC1CCN(CCC(=O)Nc2ccc3c(c2)CCC3)CC1 | 7.9 | . | -20.4 | . | 2.1
CCOC(=O)c1sc2ccccc2c1OC(=O)c1ccc(C)cc1 | 4.3 | 4.3 | -31.6 | -7.8 | 8.7*
O=C(CSCC(=O)Nc1ccc2ccccc2c1)NCc1ccccc1 | 7.5 | -18.8 | -35.5 | . | 4.0
O=C(NC1CCCCC1)C1CCN(S(=O)(=O)c2cccs2)CC1 | 12.2 | -5.1 | -25.5 | -0.5 | 0.9
CC(=O)C1=C(C)Nc2ncnn2C1c1ccccc1Cl (stereo not given) | 100.7* | -3.6 | -22.1 | -0.1 | -0.4
COc1ccc(S(=O)(=O)N2CCCN(CC(=O)C(C)(C)C)CC2)cc1 | 48.2* | -27.6 | -43.4 | . | 0.8
CCn1c(COc2cccc(C)c2)nnc1SCC(=O)Nc1cccc(C(=O)OC)c1 | 4.6 | -10.8 | -33.2 | 0.1 | 4.8
COC(=O)c1c(NC(=O)COC(=O)[C@@H](NS(=O)(=O)c2ccc(C)cc2)C(C)C)sc2c1CCC2 | 5.6 | 2.6 | -50.2 | 6.8 | 5.6
N#CC12CCCCC1CC1CCCCC1(C#N)N2Cc1cccnc1 (stereo not given) | 112.9* | -26.3 | 5.3 | -0.1 | 1.2
SMILES | Measles CPE | Yeast lifespan up | Yeast growth inh | Phagocytosis inh | RAM network inh
CCCCCC1CC(CC(=O)NC(=S)Nc2ccc([N+](=O)[O-])cc2)C(=O)O1 (stereo not given) | 6.1 | . | -44.0 | . | 10.5*
O=[N+]([O-])c1cccc(/C=N\N=C2c3ccccc3-c3ccccc32)c1O | 20.1 | -4.4 | 4.0 | -5.3 | 9.9*
O=C(O)CCn1nnc(-c2ccccc2)n1 | . | . | . | . | 1.2
Cc1[nH]nc2nc3c(c(OC(=O)c4ccccc4)c12)c(=O)n(C)c(=O)n3C | -0.6 | 52.4* | 23.0 | -0.2 | -1.0
Cc1nn(-c2ccccc2)c2c1C(c1ccc(Cl)cc1)N(c1ccccc1)C(=O)N2 (stereo not given) | 18.2 | 1.9 | -11.8 | -6.3 | 2.8
O=C(Nc1cccc(S(=O)(=O)Nc2ccccc2Cl)c1)c1ccc(Cl)nc1 | 11.1 | 3.7 | -2.5 | -4.9 | 4.1
Fc1ccc(NC(=S)NC23CN4CN(CN(C4)C2)C3)cc1 | 17.1 | 0.6 | -7.8 | -2.0 | 1.9
COc1ccc(NC(=O)CCSc2ccc(C)cc2)cc1S(=O)(=O)Nc1ccccc1Cl | 4.2 | -3.0 | 12.3 | -12.4 | 8.8*
NS(=O)(=O)c1ccc(CCNc2ncnc3c2c(-c2ccccc2)cn3-c2ccc(F)cc2)cc1 | 17.1 | -13.8 | -21.9 | -0.3 | 0.9
CC(C)N=c1scc(-c2ccco2)n1/N=C/c1ccc(O)c(O)c1 | 5.5 | -30.5 | 92.0* | . | -1.2
CCOc1ccc(S(=O)(=O)NCCC(=O)OC(C)C(=O)N2CCc3ccccc32)cc1 (stereo not given) | 53.5* | 7.6 | -43.4 | . | 3.8
CCOC(=O)/C(C#N)=C1\Nc2ccccc2N=C1N(CC(C)C)CC(C)C | 13.7 | 12.5 | -99.0 | -0.4 | 8.9*
CCOc1cc(-c2nc(-c3ccncc3)no2)cc(OCC)c1OCC | 11.4 | -16.6 | -53.5 | -0.5 | 0.8
CC(=O)Nc1ccc(S(=O)(=O)N(Cc2ccccc2)c2ccccc2F)cc1 | . | . | . | . | 3.9
CSCCC(NC(=O)c1ccccc1)C(=O)OCC(=O)Nc1ccc(C)c(Cl)c1 (stereo not given) | 25.4 | -7.1 | -36.5 | . | 5.5
COC(=O)c1c(-c2cc(C)ccc2C)csc1NC(=O)C1CC=CCC1C(=O)O (stereo not given) | . | . | . | . | 1.6
CCCCCc1nc2c(=O)n(C)c3ccccc3c2o1 | 10.5 | -15.2 | 4.7 | 0.9 | 0.8
O=C(Nc1ccccc1N1CCOCC1)C1CCN(S(=O)(=O)c2ccc(F)cc2)CC1 | 12.5 | 1.5 | 2.7 | -4.4 | 8.3
Cc1ccc(N(CC(O)COCc2ccco2)S(=O)(=O)c2ccc(C)cc2)cc1 (stereo not given) | 46.4* | -17.4 | -7.8 | -3.2 | 4.0
Cc1ccc(CNC(=O)CCC(=O)c2cccs2)cc1 | 60.0* | -26.4 | -1.1 | -0.1 | 0.3
c1ccc(CN2CCN(CCCNc3ccc4nnc(-c5ccccc5)n4n3)CC2)cc1 | 13.0 | -1.2 | -4.6 | -0.1 | -0.7
CC(C)NS(=O)(=O)c1ccc(Oc2ncc(C(F)(F)F)cc2Cl)cc1 | 7.7 | -11.4 | 18.4 | -0.8 | 5.0
CCOC(=O)Cn1nnnc1CN(Cc1cccs1)Cc1cc2cc(C)ccc2[nH]c1=O | 16.7 | -12.1 | -17.4 | . | 2.3
CCOC(=O)C(NC(=O)NCc1ccc(OC)cc1)(OCC)C(F)(F)F (stereo not given) | 10.2 | 0.1 | 0.1 | -6.1 | -1.2
Cc1ccc(C(=O)c2no[n+]([O-])c2C(=O)c2ccc(C)cc2)cc1 | 0.1 | 27.2* | 19.0 | -0.7 | 0.0
O=C(Nc1cccc(Cl)c1)c1ccc2c(=O)n3c(nc2c1)CCCCC3 | 0.2 | 59.2* | -39.3 | -2.0 | -0.7
